Data set [1] in a line: Cytotoxicity against mouse J774A.1 cells after 24 to 72 hrs by MTT assay. The note with it: read-out: MNCC. In kind it is cell-based, J774.A1. The method in brief: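 J774A.1 macrophages in DMEM with 10% heat-inactivated FBS at 37 °C, 5% CO2. Seeded at 1×10^5 cells/well, 24 h preincubation, then compounds at 1–100 µg/mL for 72 h (table footnote: viability at 24 h). MTT 2 h, formazan dissolved in DMSO, absorbance read at 570 nm. Highest non-cytotoxic concentration reported.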
In general terms: Tetrazolium dyes change colour on reduction, which living cells bring about.

Data set [2] deals with Trypanosoma cruzi. The data set is described as follows: Antitrypanosomal activity against bloodstream trypomastigote stage of Trypanosoma cruzi Y infected in monkey LLC-MK2 cells measured after 24 hrs by neubauer chamber method. The following applies: LLC-MK2, in Primates. In kind it is functional. The method in brief: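 Y strain trypomastigotes taken from LLC-MK2 culture supernatant and held in RPMI-1640 with 10% FBS. Seeded at 4×10^5 cells/well and treated in triplicate for 24 h at 37 °C, 5% CO2. Motile parasites counted in a Neubauer chamber against untreated wells. IC50 by nonlinear regression from at least seven concentrations. Experiment repeated; SD < 10% of mean required.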

Data set [3] can be described thus: Selectivity index, ratio of highest non-cytotoxic concentration for mouse J774A.1 cells to CC50 for bloodstream trypomastigote stage of Trypanosoma cruzi Y infected in monkey LLC-MK2 cells. In kind it is toxicity, cell-based. The following applies: read-out: Selectivity Index. The method in brief:
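Selectivity index is the highest non-cytotoxic concentration in J774A.1 macrophages divided by the 50% value against Y strain trypomastigotes measured after 24 h.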

Data set [4] relates to Trypanosoma cruzi. The data set is described as follows: Antitrypanosomal activity against Trypanosoma cruzi Dm28c epimastigotes measured after 4 to 5 days by neubauer chamber method. It is filed as functional. In a few lines: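 Dm28c epimastigotes in LIT with 10% FBS, 1% hemin and gentamycin at 27 °C. Seeded at 10^6 cells/well and treated in triplicate for 4 days (table footnote: 5 days). Parasites counted in a Neubauer chamber against untreated wells as 100%. IC50 by nonlinear regression from at least five concentrations. Experiment repeated; only values with SD < 10% of mean kept.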

The test system of data set [5] is Trypanosoma cruzi. Description: Induction of apoptosis in bloodstream trypomastigote stage of Trypanosoma cruzi Y infected in monkey LLC-MK2 cells assessed as necrotic cells at 25 uM measured after 24 hrs by Annexin-V-FITC/propidium iodide staining based flow cytometric method (reference value: 0.014%). In kind it is functional. Background: A flow cytometer gives signals particle by particle.

Data set [6] relates to Trypanosoma cruzi. The data set is described as follows: Induction of apoptosis in bloodstream trypomastigote stage of Trypanosoma cruzi Y infected in monkey LLC-MK2 cells assessed as necrotic cells at 5 uM measured after 24 hrs by Annexin-V-FITC/propidium iodide staining based flow cytometric method (reference value: 0.014%). It is filed as functional.
For data set [7], the system named is Trypanosoma cruzi. The data set is described as follows: Potency index, ratio of benznidazole CC50 to compound CC50 for Trypanosoma cruzi Dm28c epimastigotes. In kind it is functional.
Data set [8] relates to Trypanosoma cruzi. The data set is described as follows: Potency index, ratio of benznidazole CC50 to compound CC50 for bloodstream trypomastigote stage of Trypanosoma cruzi Y infected in monkey LLC-MK2 cells. In kind it is functional.
The target of data set [9] is Cruzipain (Trypanosoma cruzi) (UniProt P25779). Description: Inhibition of Trypanosoma cruzi cruzain at 50 uM using Z-phe-Arg-aminomethylcoumarin as substrate pretreated for 10 mins measured for 5 mins by fluorometric method relative to control. In a few lines: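 Cruzain at 0.5 nM in 0.1 M sodium acetate pH 5.5 with 0.1 mM β-mercaptoethanol and 0.01% Triton X-100. Compound screened at 50 µM after a 10-min preincubation with enzyme, then 2.5 µM Z-FR-AMC added. AMC fluorescence (ex 340/em 440 nm) followed for 5 min. Activity taken from initial rates relative to a DMSO control. Two independent experiments, each in triplicate.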
Chain of Cruzipain (Trypanosoma cruzi) (P25779 123-467 limits assumed): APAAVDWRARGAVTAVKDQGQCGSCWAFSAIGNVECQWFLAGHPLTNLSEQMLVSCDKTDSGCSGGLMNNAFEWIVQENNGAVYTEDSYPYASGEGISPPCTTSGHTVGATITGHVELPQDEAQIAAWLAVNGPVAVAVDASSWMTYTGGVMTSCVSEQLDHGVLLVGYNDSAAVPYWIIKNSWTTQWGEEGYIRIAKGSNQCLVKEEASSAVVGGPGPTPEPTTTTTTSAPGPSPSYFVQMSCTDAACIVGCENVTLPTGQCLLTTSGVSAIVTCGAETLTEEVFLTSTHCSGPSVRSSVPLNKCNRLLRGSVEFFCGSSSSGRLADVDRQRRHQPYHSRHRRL

The text below walks through data of ChEMBL document CHEMBL4049394, “Desing and synthesis of potent anti-Trypanosoma cruzi agents new thiazoles derivatives which induce apoptotic parasite death” (Eur J Med Chem, 2017).

In the case of `C/C(=N\N=c1/sc(C)c(-c2ccccc2)n1-c1ccccc1)c1ccccn1`, the MNTC in data set [1] was 43 µM. The CC50 was found to be 2.3 µM with Trypanosoma cruzi [2] and 15.5 µM with Trypanosoma cruzi [4]. Besides, the selectivity ratio in data set [3] was 19.
For `C/C(=N\N=c1/scc(-c2ccc(Cl)c(Cl)c2)n1-c1ccccc1)c1ccccn1`, in that order: 8 µM, 1.9 µM, 13.9 µM and 4.
The matching figures for `C/C(=N\N=c1/scc(-c2ccc3ccccc3c2)n1C)c1ccccn1`: 30 µM, 3 µM, 8.2 µM and 10.
With `C/C(=N\N=c1/scc(-c2ccccc2)n1-c1ccccc1)c1ccccn1`, the MNTC in data set [1] turned out to be 51 µM. Moreover, the values for the CC50 in the data set with Trypanosoma cruzi [2] and in the data set with Trypanosoma cruzi [4] were 6.3 µM and 93.4 µM, respectively. For the same compound, in data set [3], the selectivity ratio was 8.
The matching figures for `C/C(=N\N=c1/scc(-c2ccc(Cl)cc2)n1-c1ccccc1)c1ccccn1`: 13 µM, 2 µM, 9.1 µM and 7.
On to `O=C(Cn1ccnc1[N+](=O)[O-])NCc1ccccc1` [BENZNIDAZOLE], for which the Activity in the data set on Trypanosoma cruzi [5] worked out at 56.4%; in the data set on Trypanosoma cruzi [6], 4.2%. The MNTC in data set [1] stood at 44.7 µM. Also, the CC50 in the data set with Trypanosoma cruzi [2] is 6.2 µM; with Trypanosoma cruzi [4], 48.8 µM. Moreover, the selectivity ratio in data set [3] is 7.2.
In the case of `C/C(=N\N=c1/sc(C)c(-c2ccc(Br)cc2)n1C)c1ccccn1`, in data set [1], the MNTC was determined as 68 µM. Besides, the CC50 in the data set with Trypanosoma cruzi [2] was 3.4 µM; with Trypanosoma cruzi [4] it was 2.9 µM. Further, the selectivity ratio in data set [3] amounted to 20.
For `COc1ccc(-c2cs/c(=N\N=C(/C)c3ccccn3)n2C)cc1`, in that order: 20 µM, 4.6 µM, 4.5 µM and 4.
The matching figures for `C/C(=N\N=c1/scc(-c2ccc3ccccc3c2)n1-c1ccccc1)c1ccccn1`: 51 µM, 6.1 µM, 1.9 µM and 8.
`C/C(=N\N=c1/sc(C)c(-c2ccc(Br)cc2)n1-c1ccccc1)c1ccccn1`: in data set [1], the MNTC was determined as 30 µM. The figures for the CC50 in the data set with Trypanosoma cruzi [2] and in the data set on Trypanosoma cruzi [4] were 3.1 µM and 17.1 µM, respectively. Further, the selectivity ratio in data set [3] is 10.
The matching figures for `C/C(=N\N=c1/scc(-c2ccc(Cl)cc2Cl)n1C)c1ccccn1`: 14 µM, 13 µM, 31.6 µM and 1.
For `C/C(=N\N=c1/scc(-c2ccc([N+](=O)[O-])cc2)n1C)c1ccccn1`, in that order: 36 µM, 7 µM, 13.7 µM and 5.
For `C/C(=N\N=c1/scc(-c2cccc([N+](=O)[O-])c2)n1-c1ccccc1)c1ccccn1`, in that order: 10 µM, 1.9 µM, 11 µM and 5.
As to `C/C(=N\N=c1/scc(-c2ccc(Cl)c(Cl)c2)n1C)c1ccccn1`, the Ratio in the data set with Trypanosoma cruzi [7] is on record as 7; in the data set on Trypanosoma cruzi [8] it was 3. For the same compound, the MNTC in [1] came to 11 µM. The CC50 came out at 2.3 µM with Trypanosoma cruzi [2] and 6.9 µM with Trypanosoma cruzi [4]. For the same compound, in data set [3], the selectivity ratio was determined as 5.
Turning to `C/C(=N\N=c1/scc(-c2ccccc2)n1C)c1ccccn1`, in data set [1], the MNTC amounted to 4 µM. For the same compound, the CC50 in the data set with Trypanosoma cruzi [2] came to 4 µM; with Trypanosoma cruzi [4], 56 µM. Further, the selectivity ratio in data set [3] stood at 1. Besides, the inhibition (as a rule, the share of the control response that was lost under treatment) in data set [9] came to 70%.
Take `CNC(=S)N/N=C(\C)c1ccccn1`: the MNTC in data set [1] worked out at 22 µM. In addition, in the data set on Trypanosoma cruzi [2], the CC50 is 8.8 µM. In addition, in data set [3], the selectivity ratio amounted to 2.5.
`C/C(=N\N=c1/scc(-c2cccc([N+](=O)[O-])c2)n1C)c1ccccn1`: the Ratio in the data set with Trypanosoma cruzi [8] was 3. For the same compound, in [1], the MNTC stood at 82 µM. For the same compound, the CC50 came to 2.4 µM in the data set on Trypanosoma cruzi [2] and 7.8 µM with Trypanosoma cruzi [4]. The selectivity ratio in data set [3] turned out to be 34.
In the case of `C/C(=N\N=c1/scc(-c2ccc(F)cc2)n1-c1ccccc1)c1ccccn1`, the MNTC in data set [1] stood at 35 µM. The CC50 with Trypanosoma cruzi [2] was determined as 3.9 µM; with Trypanosoma cruzi [4] it was 3.1 µM. Besides, the selectivity ratio in [3] came to 9. In data set [9], the inhibition worked out at 58%.
Regarding `C/C(=N\N=c1/scc(-c2ccc(Br)cc2)n1-c1ccccc1)c1ccccn1`, the MNTC in data set [1] was found to be 10 µM. Moreover, the CC50 in the data set with Trypanosoma cruzi [2] was 1.8 µM; in the data set on Trypanosoma cruzi [4], 6.3 µM. Moreover, in data set [3], the selectivity ratio is 6.
For the compound `C/C(=N\N=c1/sc(C)c(-c2ccccc2)n1C)c1ccccn1`, the MNTC in data set [1] turned out to be 97 µM. For the same compound, the values for the CC50 in the data set on Trypanosoma cruzi [2] and in the data set on Trypanosoma cruzi [4] were 2.7 µM and 6.2 µM, respectively. In data set [3], the selectivity ratio amounted to 36. Further, the inhibition in [9] was 73%.
Consider `C/C(=N\N=c1/scc(-c2ccc(-c3ccccc3)cc2)n1-c1ccccc1)c1ccccn1`, for which, in data set [1], the MNTC was determined as 7 µM. The CC50 in the data set on Trypanosoma cruzi [2] turned out to be 2 µM; in the data set on Trypanosoma cruzi [4], 47.3 µM. Further, the selectivity ratio in data set [3] stood at 4.
For the compound `C/C(=N\N=c1/scc(-c2ccc(Cl)cc2)n1C)c1ccccn1`, the MNTC in data set [1] was 20 µM. In the data set on Trypanosoma cruzi [2], this compound registered a CC50 of 4.5 µM. In addition, the selectivity ratio in [3] is 4.
Turning to `C/C(=N\N=c1/scc(-c2ccc([N+](=O)[O-])cc2)n1-c1ccccc1)c1ccccn1`, the MNTC in data set [1] came out at 23 µM. In addition, the CC50 with Trypanosoma cruzi [2] was 3.1 µM; with Trypanosoma cruzi [4], 87.4 µM. The selectivity ratio in data set [3] came to 7.
For `C/C(=N\N=c1/scc(-c2ccc(-c3ccccc3)cc2)n1C)c1ccccn1`, in that order: 6 µM, 2.2 µM, 66.6 µM and 3.
The matching figures for `C/C(=N\N=c1/scc(-c2ccc(F)cc2)n1C)c1ccccn1`: 12 µM, 5.6 µM, 8.5 µM and 2.
